This excerpt belongs to a sample that is enriched for hits.
HCT116 bCat-KO = beta-catenin-lacking colon tumor cell growth suppression; HCT116 beta-catenin knockout viability, CellTiter-Glo, 60 h; stronger effect = lower value; 140,000 compounds, 1.5% hits; viability, % at 10 µM; AID 818;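 active = viability at or under a set limit, the compound median less 4 SD, cut at about 6% in these data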
Phagocyt inh = inhibitors of macrophage phagocytosis | 110,000 compounds, 0.07% hits | J774A.1 macrophage IgG-bead phagocytosis, imaging | inhibition, % at 5 µM;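 active = inhibition above the mean of the plate negative controls plus 5 SD, cut at about 13% in these data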;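 also: phagocytic index as fraction of beads internalized from green versus red external bead signal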
HCT116 PTEN-null = suppresses growth of cells with PTEN deletion. HCT116 PTEN-null viability, CellTiter-Glo, 60 h; stronger effect = lower value. viability, % at 10 µM. 140,000 compounds, 1.2% hits. AID 827;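 active = viability at or below a set limit, 4 SD under the median of all tested compounds, cut at about 3.7% in these data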;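 also: PTEN knockout HCT116 line with beta catenin targeted HCT116 as companion control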
Lung fibro prol = blocks proliferation of human lung fibroblasts; viability, % at 10 µM; LL 47 human lung fibroblast viability, ATP luminescence; stronger effect = lower value; 85,000 compounds, 1.1% hits; AID 719;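 active = viability at or below 50% in the single dose screen; inactive = viability above 50%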;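 also: compound exposure lasted 72 h before the ATP readout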
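Material: human LL 47 lung fibroblast cells; quantity: 1,150 cells/well; medium: IMEM plus 15% FBS; doses: 0.1% DMSO in all compound wells; timing: overnight attachment after seeding, then 72 h compound exposure at 37 °C; detection: CellTiter-Glo luminescence; measure: % viability of median cell-only signal; controls: cell-only wells, no compound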
HUVEC prolif 384 = blocks proliferation of human endothelial cells; viability, % at 10 µM (by protocol); HUVEC proliferation, CellTiter-Glo luminescence, 72 h; stronger effect = lower value; AID 648; 86,000 compounds, 1.1% hits;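 active = viability at or below 30%; inactive = viability above 30%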
H69AR inhibit = blocks growth of human H69AR lung tumor cells; H69AR lung tumor viability, ATP luminescence, 72 h; stronger effect = lower value; 85,000 compounds, 6% hits; viability, % at 10 µM;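 active = viability at or below 40%; inactive = viability above 40%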;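 also: multidrug resistant small cell line overexpressing MRP-1 efflux transporter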
A number is an active result; n = inactive; x = no result given.

SMILES | HCT116 bCat-KO | Phagocyt inh | HCT116 PTEN-null | Lung fibro prol | HUVEC prolif 384 | H69AR inhibit
COC(=O)c1ccc2c(=O)n(Cc3ccco3)c(SCC(=O)Nc3ccc(C)c(Cl)c3)nc2c1 | n | x | n | 12 | n | 8.1
CC(C)Cn1c(=O)c(C(=O)NCc2ccccn2)c(O)c2ccccc21 | n | n | n | n | n | 28.5
CCn1cnc2c1c(=O)n(CC(=O)Nc1ccc3c(c1)OC(F)(F)O3)c(=O)n2Cc1ccccc1 | n | n | n | n | n | 32
CCC(=O)N(CCCN(C)C)c1nc(-c2cc(OC)ccc2OC)cs1 | n | n | n | n | n | n
COC(=O)c1ccc(/C=C/C(=O)c2ccc(OC)c(OC)c2)cc1 | 3.3 | x | 1.6 | x | x | x
COc1ccc(/C=N/NC(=O)c2cc(-c3ccc(C)cc3C)nc3ccccc23)cc1COC(C)=O | n | x | n | x | x | x
COc1cccc(C(=O)N/N=C/C(Br)=C/c2ccccc2)c1 | 2.8 | n | 1.7 | x | x | x
CCOC(=O)c1cc2c(ccn2-c2ccc(F)cc2)n1CC(=O)N1CCN(C(=O)c2ccco2)CC1 | n | n | n | 49 | n | 22
CCOc1ccc(CC(=O)Nc2c(C(=O)Nc3ccccc3)oc3ccccc23)cc1OCC | n | n | n | n | n | 35
CN1CCN(c2nc(NCCOC34CC5CC(CC(C5)C3)C4)nc(OCC(F)(F)F)n2)CC1 | n | n | n | n | 9.5 | 1.9
COC(=O)c1cn(NC(=O)/C=C/c2cc(OC)ccc2OC)c(=O)c2ccccc12 | n | n | n | x | x | x
C=CCSc1nc2ccccc2n1C(=O)/C=C/c1ccc(OC)c(OC)c1 | 1.8 | x | 1.8 | x | x | x
O=C(CSc1ncnc2c1cnn2Cc1ccccc1)Nc1ccc2c(c1)OCCO2 | n | n | n | n | n | 34
Cc1cnn(-c2cc(N/N=C/c3ccccc3F)ncn2)c1 | n | x | 2.6 | x | x | x
CCOc1ccccc1C1CC(=O)Nc2cc3c(cc21)OCCO3 (centres undefined) | n | n | n | n | n | 30.2
CC(=O)c1ccccc1Oc1nc(CN2CCOCC2)nc2scc(-c3cccs3)c12 | n | n | n | x | n | 30
Cc1ccccc1C(=O)c1cccn1CC(=O)NCCN1CCN(c2cccc(C)c2C)CC1 | 4.3 | x | n | n | 6.1 | 5.2
C=CCSc1nc2ccccc2n1C(=O)/C=C/c1cc(OC)c(OC)c(OC)c1 | 3.1 | x | 2.4 | x | x | x
COc1ccc(/C=C/C(=O)c2cc(F)ccc2OC(=O)c2ccc(OC)c(OC)c2)cc1OC | 2.9 | n | 3.3 | x | x | x
CCCn1c(N2CCN(CC(=O)c3c(C)n(C)c4ccc(OC)cc34)CC2)nc2c1c(=O)[nH]c(=O)n2C | n | x | n | 40.6 | n | 33.4
Cc1ccccc1OCc1nc(-c2ccc(NC(=O)c3ccc4c(c3)OCO4)cc2)no1 | n | n | n | 29.9 | n | 16.5
COC(=O)c1ccc(CSc2nnc(-c3ccncc3)n2Cc2ccccc2)o1 | n | n | n | n | n | n
Cc1cc(NCCCN)nc(-c2ccccc2O)n1 | n | n | n | n | n | 21
O=C(c1ccc(C#CC2(O)CCCCC2)cc1)N1CCN(Cc2ccccc2)CC1 | n | n | n | n | n | n
O=C(c1ccc(=O)oc1)N1CCCc2ccccc21 | n | n | n | n | n | n
SMILES | HCT116 bCat-KO | Phagocyt inh | HCT116 PTEN-null | Lung fibro prol | HUVEC prolif 384 | H69AR inhibit
Cc1cccc(C)c1N1CCN(c2ccc3nnc(C(F)(F)F)n3n2)CC1 | n | x | n | n | 12.6 | 24.7
S=c1[nH]nc(CSc2nc3ccccc3s2)n1C1CCCCC1 | n | n | n | x | x | x
CC1CN(c2oc(-c3ccco3)nc2S(=O)(=O)c2ccccc2)CC(C)O1 (centres undefined) | n | n | n | n | n | n
Cc1cc(N2C(=O)C3CC=CC(C)C3C2=O)no1 (centres undefined) | n | x | n | n | n | n
CCOC(=O)N1C=CC=C[C@@H]2[C@@H](N3C(=O)c4ccccc4C3=O)C(=O)N21 | n | n | n | x | x | x
CCOc1ccccc1NC(=S)NCc1ccco1 | n | n | n | n | n | n
COC(=O)C1=C(C)N(C)C(C)=C(C(=O)OC)C1c1ccccn1 | n | n | n | n | n | n
Cc1cc(C)c2cc(CN(CCO)C(=O)Nc3ccc(F)cc3)c(=O)[nH]c2c1 | n | x | n | n | n | 38
C=CCOC(=O)C1=C(C)NC(SCC(=O)Nc2ccc(C)c(Cl)c2)=C(C#N)C1c1ccco1 (centres undefined) | 4.2 | n | n | 17 | n | 7.0
COc1ccc(NC(=O)CSc2nc(-c3ccc(C)cc3)cc(C(F)(F)F)c2C#N)cc1 | n | x | n | x | x | x
Cc1cc(C(=O)Nc2sc3c(c2C#N)CCC3)no1 | n | n | n | n | n | 22
CCN(CC)S(=O)(=O)c1cc([N+](=O)[O-])ccc1NNC(=O)Nc1ccc(Cl)c(Cl)c1 | 1.4 | n | 1.0 | 43 | n | 2.9
COc1ccccc1NC(=O)CN1CCCCC1 | n | n | n | n | n | n
COc1cc2[nH]c(=O)n(CCC(=O)N3CCN(c4cc(Cl)ccc4C)CC3)c(=O)c2cc1OC | 2.1 | x | 1.9 | 3.0 | 2.0 | 0.5
Cc1onc(-c2ccccc2)c1C(=O)N/N=C/c1ccc([N+](=O)[O-])s1 | 2.9 | n | 2.6 | x | x | x
CCC(C(=O)NC1CCCC1)N(C(=O)Cn1nnc(-c2ccc(C)o2)n1)c1cnc2ccccc2c1 (centres undefined) | n | n | n | n | n | 5.0
Cc1cc(Nc2ccc(Cl)cc2)nc(NCc2ccccc2)n1 | 1.1 | n | 1.4 | x | x | x
COc1ccc(NS(=O)(=O)c2cc(C)ccc2NC(=O)c2cc(C)oc2C)cc1 | n | n | n | n | n | 29
CCOCCn1c(=NC(=O)c2cc(Cl)sc2Cl)sc2cc(S(N)(=O)=O)ccc21 | 4.9 | n | n | x | x | x
O=C(c1ccco1)n1nc(-c2ccccc2)nc1NCc1ccco1 | n | n | n | n | n | n
CCOC(=O)c1c(NC(=O)C2c3ccccc3Oc3ccccc32)sc(C(=O)N(CC)CC)c1C | n | n | n | x | x | x
CC(C)CNC(=S)Nc1ccc(Oc2ccccc2)cc1 | n | n | n | x | x | x
CC1CCN(c2ccccc2NC(=S)NC(=O)c2ccc(-c3cccc([N+](=O)[O-])c3)o2)CC1 | n | n | n | n | n | n
Cc1cc(C)c(NC(=O)CSc2nc3ccc(NC(=O)CSc4nnnn4Cc4ccccc4)cc3s2)c(C)c1 | x | x | x | n | n | 14
COc1cccc(-c2ccc(C#N)c(OC(=O)c3c(Cl)cccc3Cl)n2)c1 | n | n | n | n | n | n
COc1ccc(CCN2C(=O)CC(NNC(=O)c3ccccc3Br)C2=O)cc1OC (centres undefined) | n | n | n | x | x | x
CCOc1ccc(C2C=C(c3ccc(C)cc3)Nc3nnnn32)cc1 (centres undefined) | n | n | n | n | 22 | 2.2
c1ccc(-c2csc(Nc3cccnc3)n2)nc1 | n | n | n | n | n | n
CCn1c(Cc2ccc(OC)cc2)nnc1SCC(=O)Nc1cccc(C(=O)OC)c1 | 0.9 | x | 0.6 | 48 | n | n
O=C(Nc1ccc(Cl)cc1C(=O)NCCN1CCOCC1)c1ccc(Cl)cc1Cl | n | x | n | n | n | 38

From PubChem
